Measurements reported in ChEMBL document CHEMBL2384910, “Lead optimization of 5-amino-6-(2,2-dimethyl-5-oxo-4-phenylpiperazin-1-yl)-4-hydroxyhexanamides to reduce a cardiac safety issue: discovery of DS-8108b, an orally active renin inhibitor” (Bioorg Med Chem, 2013).
Residue numbers refer to the chain shown, from its start.

Assays:
Rattus norvegicus = test: Cardiotoxicity in Sprague-Dawley rat electrophysiology model assessed as QRS complex abnormalities at 10 mg/kg, iv by ECG analysis; format: toxicity, organism-based; design: dose 10 mg/kg, route intravenous; conditions: in vivo
Procedure, shortened: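 Male Sprague-Dawley rats anesthetized with inactin 100 mg/kg ip; surface lead II ECG recorded continuously. Compounds given as iv bolus via right jugular vein catheter after stabilization; QRS complex abnormality scored as no, moderate or severe change; n = 2 at 10 mg/kg.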

Renin [1] = target: T1, Renin (Homo sapiens, UniProt P00797); test: Inhibition of human recombinant renin using Arg-Glu(EDANS)-Ile-His-Pro-Phe-His-Leu-Val-Ile-His-Thr-Lys (DABCYL)-Arg as substrate incubated for 10 mins prior to substrate addition measured after 90 mins by fluorescence assay
T1 sequence (P00797 whole entry): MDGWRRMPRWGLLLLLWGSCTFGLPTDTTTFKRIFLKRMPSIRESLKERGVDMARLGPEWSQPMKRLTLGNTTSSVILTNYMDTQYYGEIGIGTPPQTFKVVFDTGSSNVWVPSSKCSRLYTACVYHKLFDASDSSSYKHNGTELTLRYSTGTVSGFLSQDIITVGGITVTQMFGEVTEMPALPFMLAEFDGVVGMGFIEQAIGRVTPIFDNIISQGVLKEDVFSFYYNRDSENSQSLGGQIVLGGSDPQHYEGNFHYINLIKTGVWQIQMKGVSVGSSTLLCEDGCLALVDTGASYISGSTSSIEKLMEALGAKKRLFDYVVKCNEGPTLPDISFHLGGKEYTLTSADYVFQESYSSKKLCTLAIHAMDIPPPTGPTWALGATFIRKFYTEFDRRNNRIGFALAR
Procedure, shortened: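 Trypsin-activated recombinant human renin in 50 mM Tris-HCl pH 7.9, 100 mM NaCl, preincubated with compound 10 min at room temperature; FRET substrate Arg-Glu(EDANS)…Lys(DABCYL)-Arg added, 90 min at 37 °C.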

[2] = target: T2, Renin (Macaca fascicularis) (UniProt Q6DLS0); test: Ratio of compound IC50 to aliskiren IC50 for renin in cynomolgus monkey plasma
T2 sequence (whole entry): T1 sequence (P00797 whole entry) with T68A, I214L, S235A

Renin [3] = target: T3, Renin (Macaca fascicularis, UniProt Q6DLS0); test: Inhibition of renin in cynomolgus monkey plasma after 1 hr by RIA
T3 sequence (Q6DLS0 whole entry): T1 sequence (P00797 whole entry) with T68A, I214L, S235A
Procedure, shortened: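 Pooled mixed-gender EDTA cynomolgus monkey plasma with pH adjusting solution and Inhibitor A, compound in 1% DMSO final, incubated 1 h at 37 °C. Angiotensin I by competitive RIA; uninhibited and 4 °C controls define % inhibition; IC50 from four-parameter fit; ratio is compound IC50 over aliskiren IC50 in same plasma batch; ≥2 replicates.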

Structure (SMILES) | Activity (Rattus norvegicus) | IC50 (Renin [1]) [nM] | Ratio IC50 [2] | IC50 (Renin [3]) [nM]
CC(C)[C@H](C[C@H](O)[C@@H](N)CN1CC(=O)N(c2ccccc2Cl)CC1(C)C)C(=O)NCC(C)(C)O.O=C(O)/C=C/C(=O)O | Non-toxic | 2.4 | 1.9 | 15
Cc1ccc(F)cc1N1CC(C)(C)N(C[C@H](N)[C@@H](O)C[C@H](C(=O)Nc2cccnc2)C(C)C)CC1=O.O=C(O)/C=C/C(=O)O | Toxic | 2.4 | 3.3 | 33
COC(=O)C(C)(C)CNC(=O)[C@@H](C[C@H](O)[C@@H](N)CN1CC(=O)N(c2ccccc2Cl)CC1(C)C)C(C)C.O=C(O)/C=C/C(=O)O | Toxic | 1.8 | 1.6 | 23
CC(C)[C@H](C[C@H](O)[C@@H](N)CN1CC(=O)N(c2ccccc2Cl)CC1(C)C)C(=O)Nc1ccccn1.O=C(O)/C=C/C(=O)O | Toxic | 1.8 | 0.7 | 3.4
CC[C@H](C[C@H](O)[C@@H](N)CN1CC(=O)N(c2ccccc2Cl)CC1(C)C)C(=O)Nc1ccc(F)cn1.O=C(O)/C=C/C(=O)O | Toxic | 1 | 0.6 | 2.1
Cc1cccc(NC(=O)[C@@H](C[C@H](O)[C@@H](N)CN2CC(=O)N(c3ccccc3Cl)CC2(C)C)C(C)C)n1.O=C(O)/C=C/C(=O)O | Toxic | 5.6 | 7.3 | 47
CC(C)[C@H](C[C@H](O)[C@@H](N)CN1CC(=O)N(c2ccccc2Cl)CC1(C)C)C(=O)N[C@H]1C2CC3CC1C[C@](O)(C3)C2.O=C(O)/C=C/C(=O)O | Non-toxic | 1.3 | 0.9 | 2.2
Cc1ccc(F)cc1N1CC(C)(C)N(C[C@H](N)[C@@H](O)C[C@H](C(=O)NCC(C)(C)C(=O)O)C(C)C)CC1=O |  | 16 | 16 | 39
CC[C@H](C[C@H](O)[C@@H](N)CN1CC(=O)N(c2ccccc2Cl)CC1(C)C)C(=O)NCC(C)(C)C.O=C(O)/C=C/C(=O)O | Toxic | 0.8 | 0.3 | 2.3
CC[C@H](C[C@H](O)[C@@H](N)CN1CC(=O)N(c2ccccc2Cl)CC1(C)C)C(=O)Nc1ccc(F)cc1.O=C(O)/C=C/C(=O)O | Toxic | 1.6 | 0.9 | 3.4
CC[C@H](C[C@H](O)[C@@H](N)CN1CC(=O)N(c2cc(F)ccc2Cl)CC1(C)C)C(=O)N[C@H]1C2CC3CC1C[C@](O)(C3)C2.O=C(O)/C=C/C(=O)O | Non-toxic | 1.4 | 0.7 | 3.6
CC[C@H](C[C@H](O)[C@@H](N)CN1CC(=O)N(c2cc(F)ccc2C)CC1(C)C)C(=O)N[C@H]1C2CC3CC1C[C@](O)(C3)C2.O=C(O)/C=C/C(=O)O | Non-toxic | 1.6 | 0.9 | 4.6
CC(C)[C@H](C[C@H](O)[C@@H](N)CN1CC(=O)N(c2ccccc2Cl)CC1(C)C)C(=O)Nc1ccc(F)cc1.O=C(O)/C=C/C(=O)O | Toxic | 1.4 | 1.2 | 7.2
CC[C@H](C[C@H](O)[C@@H](N)CN1CC(=O)N(c2ccccc2Cl)CC1(C)C)C(=O)NCC(CC)(CC)CO.O=C(O)/C=C/C(=O)O | Toxic | 1 | 0.8 | 3
CC[C@H](C[C@H](O)[C@@H](N)CN1CC(=O)N(c2ccccc2Cl)CC1(C)C)C(=O)NCC1(CO)CCCC1.O=C(O)/C=C/C(=O)O | Toxic | 1.1 | 0.7 | 3
CC(C)[C@H](C[C@H](O)[C@@H](N)CN1CC(=O)N(c2ccccc2Cl)CC1(C)C)C(=O)NC1CCOCC1.O=C(O)/C=C/C(=O)O | Toxic | 2 | 1.4 | 9.8
CC[C@H](C[C@H](O)[C@@H](N)CN1CC(=O)N(c2ccccc2Cl)CC1(C)C)C(=O)N[C@H]1C2CC3CC1C[C@@](O)(C3)C2.O=C(O)/C=C/C(=O)O | Toxic | 1.1 | 0.7 | 1.8

Structure (SMILES) | Activity (Rattus norvegicus) | IC50 (Renin [1]) [nM] | Ratio IC50 [2] | IC50 (Renin [3]) [nM]
CC(C)NC(=O)[C@@H](C[C@H](O)[C@@H](N)CN1CC(=O)N(c2ccccc2Cl)CC1(C)C)C(C)C.O=C(O)/C=C/C(=O)O | Toxic | 2.9 | 2.7 | 33
CC(C)[C@H](C[C@H](O)[C@@H](N)CN1CC(=O)N(c2ccccc2Cl)CC1(C)C)C(=O)NCC(C)(C)CO.O=C(O)/C=C/C(=O)O | Toxic | 1.7 | 0.8 | 9.6
CC(C)[C@H](C[C@H](O)[C@@H](N)CN1CC(=O)N(c2ccccc2Cl)CC1(C)C)C(=O)NCC(C)(C)C(N)=O.O=C(O)/C=C/C(=O)O | Non-toxic |  | 1.2 | 
CC(C)[C@H](C[C@H](O)[C@@H](N)CN1CC(=O)N(c2ccccc2Cl)CC1(C)C)C(=O)Nc1cccnc1 |  | 2.1 | 1.9 | 19
CC[C@H](C[C@H](O)[C@@H](N)CN1CC(=O)N(c2ccccc2Cl)CC1(C)C)C(=O)NCC1(CO)CCCCC1.O=C(O)/C=C/C(=O)O | Toxic | 1.1 | 0.6 | 3.4
CC[C@H](C[C@H](O)[C@@H](N)CN1CC(=O)N(c2ccccc2Cl)CC1(C)C)C(=O)Nc1cc(OC)ccn1 |  | 6.7 | 13 | 33
C[C@H](C[C@H](O)[C@@H](N)CN1CC(=O)N(c2ccccc2Cl)CC1(C)C)C(=O)NCC(C)(C)C |  | 1 | 0.5 | 2.1
C[C@H](C[C@H](O)[C@@H](N)CN1CC(=O)N(c2ccccc2Cl)CC1(C)C)C(=O)N[C@H]1C2CC3CC1C[C@](O)(C3)C2.O=C(O)/C=C/C(=O)O | Non-toxic | 1.1 | 1.6 | 7.3
CC[C@H](C[C@H](O)[C@@H](N)CN1CC(=O)N(c2ccccc2Cl)CC1(C)C)C(=O)Nc1ncccc1C.O=C(O)/C=C/C(=O)O | Toxic | 3.8 | 2.9 | 15
CC(C)[C@H](C[C@H](O)[C@@H](N)CN1CC(=O)N(c2ccccc2Cl)CC1(C)C)C(=O)Nc1ncc(F)cc1F.O=C(O)/C=C/C(=O)O | Toxic | 1.7 | 0.7 | 3.3
CCCCNC(=O)[C@@H](C[C@H](O)[C@@H](N)CN1CC(=O)N(c2cc(F)ccc2Cl)CC1(C)C)C(C)C |  |  | 1.2 | 
Cc1ccc(F)cc1N1CC(C)(C)N(C[C@H](N)[C@@H](O)C[C@H](C(=O)N[C@H]2C3CC4CC2C[C@](O)(C4)C3)C(C)C)CC1=O.O=C(O)/C=C/C(=O)O | Non-toxic | 1.7 | 0.9 | 10
Cc1ccc(F)cc1N1CC(C)(C)N(C[C@H](N)[C@@H](O)C[C@@H](C)C(=O)NCC(C)(C)C)CC1=O.O=C(O)/C=C/C(=O)O | Toxic | 1.1 | 0.6 | 3.4
CC[C@H](C[C@H](O)[C@@H](N)CN1CC(=O)N(c2ccccc2Cl)CC1(C)C)C(=O)Nc1ccc(OC)cc1.O=C(O)/C=C/C(=O)O | Toxic | 1.4 | 2.1 | 11
CC(C)CNC(=O)C(C)(C)C[C@H](O)[C@@H](N)CN1CC(=O)N(c2cc(F)ccc2Cl)CC1(C)C.O=C(O)/C=C/C(=O)O | Toxic | 97 | 132 | 738
CCCCNC(=O)[C@@H](C[C@H](O)[C@@H](N)CN1CC(=O)N(c2ccccc2Cl)CC1(C)C)C(C)C.O=C(O)/C=C/C(=O)O | Toxic |  | 0.8 | 
